Assay results published in ChEMBL document CHEMBL3865800, “Design, synthesis and biological evaluation of 4-anilinoquinazoline derivatives as new c-myc G-quadruplex ligands” (Eur J Med Chem, 2016).
The source made the active and inactive calls. The calls are words filed in the database; no cut-off is given here.

How the values were obtained:
[1] = Binding affinity to biotinylated 5'-Pu22-3'-labelled c-myc G-quadruplex DNA (unknown origin) after 240 secs by SPR assay
Method in brief: (§1)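 SPR: biotinylated Pu22 and biotinylated duplex folded in 50 mM Tris-HCl pH 7.4, 150 mM KCl, 0.005% Tween20, captured (~1000 RU) on separate flow cells with a blank reference; ligand 0.0625–10 μM in running buffer, 240 s association then 240 s dissociation at 25 °C; equilibrium KD derived.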

[2] = Selectivity ratio of Kd for double stranded DNA (unknown origin) to Kd for biotinylated 5'-Pu22-3'-labelled c-myc G-quadruplex DNA
[3] = Cytotoxicity against mouse primary mesangial cells assessed as reduction in cell viability after 48 hrs by MTT assay; format: toxicity
[4] = Cytotoxicity against human Raji cells assessed as reduction in cell viability after 48 hrs by MTT assay; format: functional, cell-based
[5] = Cytotoxicity against human CA46 cells assessed as reduction in cell viability after 48 hrs by MTT assay; format: functional, cell-based; settings: CA46, 48 h
[6] = Cytotoxicity against human HeLa cells assessed as reduction in cell viability after 48 hrs by MTT assay; format: functional, cell-based
[7] = Binding affinity to 5'-FPu22T-3'-labelled c-myc G-quadruplex DNA (unknown origin) assessed as change in melting temperature at 2 uM in presence ds26 DNA of by FRET assay
Method in brief: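 FRET melting of 0.4 μM labelled FPu22T with ligand 2.0 μM, alone or with 10-fold (4 μM), 50-fold (20 μM) or 100-fold (40 μM) excess unlabelled duplex ds26 as competitor; Tris-HCl 10 mM pH 7.4 with 10 or 60 mM KCl; ex 470/em 530 nm read every 1 °C from 37–99 °C, 30 s hold; ΔTm = Tm(DNA+ligand) − Tm(DNA).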

[8] = Binding affinity to 5'-FPu22T-3'-labelled c-myc G-quadruplex DNA (unknown origin) assessed as change in melting temperature by FRET assay
Method in brief: (§2)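 Fluorescence melting on real-time PCR instrument; 0.4 μM labelled oligonucleotide (FPu22T or duplex-forming F10T), ligand 2.0 μM, in 10 mM Tris-HCl pH 7.4 with 10 or 60 mM KCl; ex 470/em 530 nm at 1 °C steps over 37–99 °C, 30 s equilibration each; ΔTm = Tm(DNA+ligand) − Tm(DNA).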

[9] = Binding affinity to biotinylated double stranded DNA (unknown origin) after 240 secs by SPR assay; method in brief: as §1
[10] = Binding affinity to F10T duplex DNA (unknown origin) assessed as change in melting temperature by FRET assay; method in brief: as §2
[11] = Cytotoxicity against human A549 cells assessed as reduction in cell viability after 48 hrs by MTT assay; format: functional, cell-based; settings: A549, 48 h
[12] = Binding affinity to 5'-Pu22-3' c-myc G-quadruplex DNA (unknown origin) assessed as maintainance of parallel c-myc G-quadruplex conformation at 2 equiv after 6 hrs in presence of KCl by CD-spectroscopic analysis
Method in brief: (§3)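 Pu22 at 3 μM final in 10 mM Tris-HCl buffer with ligand at 2 equiv, with 100 mM KCl or without KCl; heated 95 °C 5 min, slowly cooled, held ≥6 h; CD spectra 230–330 nm, 1 mm quartz cell, 1 nm bandwidth and step, 0.5 s/point, average of two scans.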

[13] = Binding affinity to 5'-Pu22-3' c-myc G-quadruplex DNA (unknown origin) assessed as induction of parallel c-myc G-quadruplex conformation at 2 equiv after 6 hrs in absence of KCl by CD-spectroscopic analysis; method in brief: as §3

Row | Kd [1] | Selectivity ratio [2] | Activity [7] | ΔTm [8] | Kd [9] | ΔTm [10] | Activity [12] | Activity [13] | Structure (SMILES) | IC50 at 48 h [3] | IC50 [4] | IC50 [5] | IC50 [6] | IC50 [11]
1 | 1.64 µM | > 6.1 | Active | 12.2 °C | > 10 µM | 0.2 °C | – | – | CCN(CC)CCC(=O)Nc1ccc(Nc2nc(N(CC)CC)nc3ccccc23)cc1 | 6.4 µM | 5.1 µM | 10.3 µM | 6.3 µM | 6.1 µM
2 | – | – | – | 0.1 °C | – | 0.1 °C | – | – | CCN(CC)CC(=O)Nc1ccc(Nc2nc(Cl)nc3ccccc23)cc1 | > 50 µM | > 50 µM | 33.2 µM | > 50 µM | > 50 µM
3 | 0.21 µM | – | Active | 18 °C | – | 0.6 °C | Active | Active | CCN(CC)CCNCCC(=O)Nc1ccc(Nc2nc(-c3ccccc3NC(=O)CCNCCN(CC)CC)nc3ccccc23)cc1 | > 50 µM | > 50 µM | > 50 µM | > 50 µM | > 50 µM
4 | 0.52 µM | > 19.2 | Active | 13.1 °C | > 10 µM | 0.4 °C | – | – | CCN(CC)CCCCC(=O)Nc1ccc(Nc2nc(-c3ccccc3NC(=O)CCCCN(CC)CC)nc3ccccc23)cc1 | > 50 µM | 12.6 µM | 5.7 µM | 12.7 µM | > 50 µM
5 | 1.6 µM | 3.9 | Active | 26.6 °C | 6.21 µM | 3.6 °C | – | – | CCN(CC)CCCNCCC(=O)Nc1ccc(Nc2nc(-c3ccccc3NC(=O)CCNCCCN(CC)CC)nc3ccccc23)cc1 | > 50 µM | > 50 µM | > 50 µM | > 50 µM | > 50 µM
6 | 0.61 µM | – | – | 12.5 °C | – | 0.1 °C | – | – | CN1CCN(CC(=O)Nc2ccc(Nc3nc(-c4ccccc4NC(=O)CN4CCN(C)CC4)nc4ccccc34)cc2)CC1 | 38.2 µM | 17.9 µM | 12.3 µM | 28.7 µM | 21.6 µM
7 | 3.34 µM | > 3 | – | 10 °C | > 10 µM | 0.4 °C | – | – | CCN(CC)CC(=O)Nc1ccc(Nc2nc(N(CC)CC)nc3ccccc23)cc1 | 10.2 µM | 13.5 µM | 4.2 µM | 21 µM | 20.8 µM
8 | > 10 µM | – | – | 1.4 °C | – | 0.2 °C | – | – | Oc1ccccc1-c1nc(Nc2ccc(OCCN3CCCCC3)cc2)c2ccccc2n1 | – | – | – | – | –

More lines, now with the values behind:

Row | Structure (SMILES) | Kd [1] | Selectivity ratio [2] | Activity [7] | ΔTm [8] | Kd [9] | ΔTm [10] | Activity [12] | Activity [13] | IC50 at 48 h [3] | IC50 [4] | IC50 [5] | IC50 [6] | IC50 [11]
9 | CCN(CC)CCOc1ccc(Nc2nc(N(CC)CC)nc3ccccc23)cc1 | 2.89 µM | – | – | 7.1 °C | – | 0.4 °C | – | – | 9.8 µM | 20.3 µM | 20.5 µM | 17.4 µM | 5 µM
10 | CCN(CC)CCOc1ccc(Nc2nc(-c3ccccc3O)nc3ccccc23)cc1 | > 10 µM | – | – | 0.4 °C | – | 0.1 °C | – | – | – | – | – | – | –
11 | CN1CCN(CCC(=O)Nc2ccc(Nc3nc(-c4ccccc4NC(=O)CCN4CCN(C)CC4)nc4ccccc34)cc2)CC1 | 0.4 µM | – | Active | 13.2 °C | – | 0.3 °C | Active | Active | > 50 µM | 27.8 µM | 19.5 µM | 20.1 µM | > 50 µM
12 | O=C(CCN1CCOCC1)Nc1ccc(Nc2nc(-c3ccccc3NC(=O)CCN3CCOCC3)nc3ccccc23)cc1 | 1.33 µM | – | – | 4.8 °C | – | 0.3 °C | – | – | > 50 µM | > 50 µM | > 50 µM | > 50 µM | > 50 µM
13 | CCN(CC)CCCC(=O)Nc1ccc(Nc2nc(-c3ccccc3NC(=O)CCCN(CC)CC)nc3ccccc23)cc1 | 0.54 µM | > 18.5 | Active | 13.6 °C | > 10 µM | 0.9 °C | – | – | > 50 µM | 27.3 µM | 21 µM | 32.5 µM | 24.5 µM
14 | Oc1ccccc1-c1nc(Nc2ccc(OCCN3CCCC3)cc2)c2ccccc2n1 | – | – | – | 1.6 °C | – | 0.2 °C | – | – | – | – | – | – | –
15 | CCN(CC)CC(=O)Nc1ccc(Nc2nc(-c3ccccc3NC(=O)CN(CC)CC)nc3ccccc23)cc1 | 3.94 µM | – | – | 8.8 °C | – | 0.3 °C | – | – | 2.7 µM | 6.5 µM | 3.14 µM | 29.8 µM | > 50 µM
